Results: ChEMBL document CHEMBL4513216, “Probing the Open Global Health Chemical Diversity Library for Multistage-Active Starting Points for Next-Generation Antimalarials” (ACS Infect Dis, 2020)

Test: Toxicity liver stage against HepG2, at 10uM
Assay type: cell-based
Set-up: test concentration 10 uM, cell line HepG2-A16-CD81EGFP
Conditions: human, HepG2-A16-CD81EGFP cells; read-out: INHIBITION
Summary of the method: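 Uninfected HepG2-A16-CD81EGFP cells, 3 × 10^3 per well, 1536-well, plated on prespotted compound at 10 μM final, parasite-free screening media added to match infected plates; puromycin 10 μM positive, DMSO 0.5% negative; run in parallel with 48 h PbLuc assay at 37 °C, 5% CO2; viability by CellTiter-Glo luminescence, normalized to controls.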

| Compound | cytotoxicity at 10 µM [%] |
| --- | --- |
| Cn1cncc1-c1nnc([C@H]2CCN(Cc3ccc(CO)o3)C2)o1 | -4.09 |
| Cn1ccnc1CN1C[C@H]2CN(S(=O)(=O)c3ccccc3)CCN2C1=O | 8.36 |
| CC(C)(C)c1c[nH]c([C@@H]2COCCN2C2CCCCC2)n1 | -1.6 |
| CC1CCN(C[C@H]2CN3CC[C@H]2C[C@@H]3CNC(=O)c2ccco2)CC1 | -1.55 |
| CCCOC(=O)c1ccc(-c2ccc(/C=C3\C(=O)NC(=N)N3C)o2)cc1 | 2.91 |
| CC1CCN(c2ccc(=O)n(CC(=O)N(C)Cc3ccccc3)n2)CC1 | 4.84 |
| COc1ccc2c(c1)c(C(=O)Nc1cc(C)n(C)n1)cn2C(C)C | -1.33 |
| COC(=O)CNC(=O)c1nc(Cl)sc1C(C)C | 1.34 |
| Cn1nnn(-c2ccc(NS(=O)(=O)c3ccc(Br)cc3)cc2)c1=O | -2.77 |
| O=C(NCCn1cnc(C2CCCC2)cc1=O)NCc1cccs1 | -7.05 |
| CCOc1ccc(S(=O)(=O)N(CCOC)Cc2ccoc2)cc1F | 8.31 |
| CNC(=O)CN1C(=O)CCC12CCCN(Cc1ccccn1)C2 (centres undefined) | 4.5 |
| O=C1N(Cc2cccc(F)c2)CCC12CCCNC2 (centres undefined) | -5.19 |
| CCN1C(=O)CCCC12CCCN(C(=O)c1sccc1C)C2 (centres undefined) | 3.73 |
| CCN1C(=O)CCCC12CCCN(C(=O)c1cc(C)oc1C)C2 (centres undefined) | 4.09 |
| Cc1ccc(CN2CC3(CCN(C(=O)Cc4ccc(Cl)cc4)C3)C2)o1 | 6.11 |
| CC(=O)c1ccc(NC(=O)N[C@H](C(=O)O)C(C)C)cc1 | -14.8 |
| CCNC(=O)c1ccc2c(c1)nc1n2CCN(C(C)C)C1 | 9.35 |
| COC(=O)c1ccccc1NC(=O)c1nc2ccccc2n(C)c1=O | -9.99 |
| CC(C)(C)C(=O)N1CCC2(COCc3cnc(N4CCOCC4)nc32)C1 (centres undefined) | -14.2 |
| CC(Oc1ccc2c(c1)OCO2)C(=O)Nc1ccon1 (centres undefined) | 1.09 |
| O=C(NCCC(O)c1ccccc1)c1ccco1 (centres undefined) | -0.749 |

| Compound | cytotoxicity at 10 µM [%] |
| --- | --- |
| O=C(NC1CC1)c1cc(Sc2ncccn2)ccn1 | 0.493 |
| O=C(O)c1ccccc1-c1cnc(CNC(=O)C2CCOCC2)nc1 | -3.99 |
| Cc1cc(C(F)(F)F)n2nc(C3CCN(S(C)(=O)=O)CC3)cc2n1 | 0.065 |
| CCN(CC)CCCNCc1cc2cc(C)cc(C)c2[nH]c1=O | 7.63 |
| CCc1n[nH]c(C(=O)NCCn2ccc(C)n2)c1C | 8.58 |
| CS(=O)(=O)N1CCCC1c1cccc(Nc2nccs2)n1 (centres undefined) | -33.4 |
| Cc1ncc(CNC(=O)Cc2ccsc2)c(C2CCCN2C)n1 (centres undefined) | -1.25 |
| CN1CC(c2cc(O)nc(NCc3ccc(Cl)cc3)n2)CC1=O (centres undefined) | -9.54 |
| CCCC(NC(=O)c1cc(C2CC2)[nH]n1)c1nnc2ccccn12 (centres undefined) | 0.11 |
| Oc1cccc(CNCc2ccc(-n3cncn3)nc2)c1 | 4.01 |
| COc1ccc(-c2noc(C3=NN(C)C(=O)CC3)n2)cc1OC | -0.51 |
| CCc1cccc(C)c1NC(=O)NCCCN(CC)S(C)(=O)=O | 4.87 |
| CC(c1nc(C2CC2)no1)N1CCC(NS(=O)(=O)c2cccs2)CC1 (centres undefined) | 6.4 |
| Cn1cnc(S(=O)(=O)N2CCCc3cc(F)cc(F)c32)c1Cl | -0.767 |
| COC(=O)c1ccc(F)c(S(=O)(=O)Nc2ccc(C(N)=O)cc2)c1 | 3.63 |
| Cc1cc(CSc2ccccn2)on1 | 8.4 |
| CN(C)c1ccc(C(=O)Nc2ccn(CCc3ccncc3)n2)cn1 | -12.7 |
| O=C(Nc1ccc(-n2cncn2)nc1)N(CC1CCOC1)C1CC1 (centres undefined) | -9.2 |
| Cc1nnc2n1CCN(C(=O)c1cnc3c(cnn3CC(C)C)c1)C2 | -8.72 |
| Cc1ccn(-c2ccc(N3CCN(Cc4ccccn4)CC3)nn2)n1 | 5.6 |
| O=C(CN1CCS(=O)(=O)CC1)NC1CCCc2ccccc21 (centres undefined) | -0.82 |
| Cc1nc(CN2CCN(C(=O)c3scnc3C)CC2)cs1 | 0.524 |

| Compound | cytotoxicity at 10 µM [%] |
| --- | --- |
| CC(C)CC(=O)Nc1c(-c2ccc(F)cc2)ncn1C | 5.87 |
| CNS(=O)(=O)CC(=O)N1CC2(CCCC2)c2c(F)cccc21 | -1.21 |
| CCSc1ccc(NC(=O)NC(C)c2c(C)nn(C)c2C)cn1 (centres undefined) | -2.6 |
| CSCCC(C)NC(=O)N(C)Cc1cc(Cl)cn1C (centres undefined) | 3.04 |
| O=C(c1cccc2c1OCO2)N1CCC(N2CCCC2)CC1 | -2.35 |
| CCc1n[nH]c(C2CN(Cc3csc(C4CCCC4)n3)CCO2)n1 (centres undefined) | -14.6 |
| N#Cc1ccc(OC2CCN(CC(=O)NCC(F)(F)F)CC2)cc1 | 11.9 |
| COCCS(=O)(=O)NCC(C)c1cccc(C)c1 (centres undefined) | 2.03 |
| CC(C)C(CCO)NC(=O)Nc1cc(F)ccc1-n1cccn1 (centres undefined) | -4.06 |
| CN(CC(N)=O)CC(=O)N(C1=CCCCC1)C1CC1 | -3.85 |
| CN(CC(=O)N1CCN(c2ncccn2)CC1)c1ccc(Cl)cn1 | -9.65 |
| CCc1noc(C(C)N2CCN(c3ccc(C#N)cc3F)CC2)n1 (centres undefined) | -9.7 |
| O=C1NCC2(CCCN(C(=O)Nc3ccc4occc4c3)CC2)O1 (centres undefined) | 2.09 |
| CCN(CC)CC(=O)NCc1cccnc1-n1cnc2ccccc21 | 1.77 |
| CSCC(=O)NC1CC(=O)N(CCc2ccccc2)C1 (centres undefined) | -2.1 |
| CCc1nc(C)c([C@H]2CN(C)C[C@@H]2C(=O)Nc2cccc3cn[nH]c23)[nH]1 | -3.44 |
| COc1ccc(OCc2cc(C(=O)N3CCSCC3)n[nH]2)c(Cl)c1 | -7.51 |
| Cc1cc(C)c(C#N)c(N2CCC3(CCCN(CCO)C3=O)C2)n1 (centres undefined) | 0.854 |
| CCNc1nc(C)c(C(=O)N(C)Cc2nc(-c3ccncc3)no2)s1 | 1.41 |
| Cc1ccnc(NCCNC(=O)C2CC3(CCNCC3)CN2C)c1 (centres undefined) | 2.69 |
| C[C@@H]1CN(CCOc2ccc(Cl)cc2)CC[C@@]1(O)C1CCOCC1 | 19.4 |
| COC(=O)NCC(=O)N1CCC(Oc2cccc(C)c2)CC1 | -0.555 |

| Compound | cytotoxicity at 10 µM [%] |
| --- | --- |
| CC(Oc1ccc(F)cc1F)C(=O)N1CCC2(CC1)CC(=O)N(C)C2 (centres undefined) | 1.63 |
| Cc1cc2nc(C(C)C)cc(N3CCC(Oc4ncccn4)CC3)n2n1 | 13.9 |
| CCC(CO)N(Cc1cccnc1)Cc1ccc(-c2ccn[nH]2)s1 (centres undefined) | -1.55 |
| O=C(NC1CCCNC1)c1cc(COc2cccc(C(F)(F)F)c2)[nH]n1 (centres undefined) | -1.31 |
| Cc1[nH]c2c(C)ccc(C)c2c1CC(=O)NCCNc1cccnc1 | 0.393 |
| COCCN(Cc1cccs1)c1nc(CCN)nc2ccccc12 | 4.49 |
| COc1cccn(CC(=O)N2CCCC3(CCCCC3)C2)c1=O | -1.29 |
| CN(C)CC(C)(C)Cn1cnc(-c2ccccc2)c1-c1ccncc1 | 4.19 |
| Cc1ccn(CCC(=O)N2CCOC(c3nc(-c4cccs4)no3)C2)n1 (centres undefined) | 7.03 |
| CCOCC(O)CN1CCN(C(=O)c2cc(Cl)ccc2F)CC1 (centres undefined) | -6.54 |
| COc1cccc(CC(=O)N2CCC(NCc3c[nH]nc3C)CC2)c1 | -8.98 |
| Cc1csc(C2CCCN(C(=O)Cn3ccccc3=O)C2)n1 (centres undefined) | -5.68 |
| CC(C)(C)c1nc(CN2CCC(c3ccnn3CCO)CC2)no1 | -5.22 |
| Cc1cccnc1CNC(=O)N(CCCO)C1CCc2ccccc21 (centres undefined) | -11.4 |
| CC(C)Oc1ncccc1CNC(=O)Nc1ccccn1 | -9.41 |
| c1ccc(-n2cc(CN3CCCC3Cn3cccn3)nn2)cc1 (centres undefined) | 0.207 |
| Cc1ccc(OCC(=O)NC2CCN(S(C)(=O)=O)CC2)cc1 | -0.0552 |
| Cc1ccc(CNC(=O)NC(C)Cn2cccn2)cn1 (centres undefined) | -11.2 |
| COC1CCN(Cc2csc(C(C)C)n2)CC1 | 3.32 |
| Cc1cc(NC(=O)C(C)N2CCN(c3nc(C)cs3)CC2)on1 (centres undefined) | -0.71 |
| CN(Cc1cc(-c2ccccc2)no1)CC1CCCN1c1cccnn1 (centres undefined) | -9.09 |
| CN(Cc1cccnc1)CC1CCCN1c1cccnn1 (centres undefined) | 0.192 |

| Compound | cytotoxicity at 10 µM [%] |
| --- | --- |
| FC(F)(F)c1nc(C2CCCNC2)no1 (centres undefined) | 5.25 |
| NCCc1cn(Cc2ccccn2)c2ccccc12 | 3.71 |
| Cc1ccc([C@]2(O)CC[C@H]3CN(Cc4ccccc4F)C[C@H]32)nc1 | -12.8 |
| O=C1CCC2(CCC(NC3CCOC3)CC2)N1Cc1ccccc1 (centres undefined) | -5.54 |
| Cn1cc(C(=O)N[C@@H]2CN(Cc3ccc(F)cc3)[C@@H]3CCCO[C@@H]32)cn1 | -1.31 |
| CN1CC(=O)N(c2cccc(F)c2)CC12CCN(Cc1ccncc1)C2 (centres undefined) | 5.69 |
| CN1CC[C@@H]2[C@@H](CO[C@H]2CNC(=O)c2nccn2C)C1 | -113 |
| CCc1ccc(CN2CCC3(CC2)C(=O)N(C)CCN3CC2CC2)cc1 | 5.68 |
| Cc1ccc(CN2Cc3c(C(=O)N4CCOCC4)nn(C)c3C2)s1 | 6.15 |
| Cn1cc(CN2CCCC23CCN(C(=O)c2ccccn2)CC3)cn1 | -1.94 |
| O=C(NCc1ccccn1)[C@]12COC[C@H]1CN(Cc1cccnc1)C2 | 5.64 |
| O=C(NC1CCCC1)c1ccc(C2CCCNC2)nc1 (centres undefined) | -13.7 |
| O=C(c1cccs1)N1C[C@@H]2OCCN(CC3CCCO3)[C@@H]2C1 (some centres undefined) | -2.24 |
| O=C(C[C@@H]1COC[C@H]2CN(Cc3ccc(F)cc3)C[C@@H]12)N1CCOCC1 | 7.75 |
| COCCN1CCc2cc(C(=O)O)c(NCC3CC3)nc2CC1 | 4.21 |
| Fc1cccnc1OC[C@@]12CCO[C@@H]1CCN(CC1CCOCC1)C2 | -14.6 |
| c1cncc(C2COC3(CCN(CC4CC4)CC3)C2)c1 (centres undefined) | -14.9 |
| CNC(=O)[C@@]12CCCN(c3ncccn3)[C@@H]1CN(C)C2 | 12.8 |
| c1ccc(CO[C@H]2CO[C@@]3(CCCN(Cc4cccnc4)C3)C2)nc1 | -6.37 |
| O=S(=O)(Cc1ccccc1)N1CCCn2cnc(CN3CCCC3)c2C1 | 3.3 |
| CCOC(=O)c1cnn(C2CCN(C(=O)CC(C)(C)C)CC2)c1N | 6.26 |
